The values that follow come from ChEMBL document CHEMBL1138559, “Synthesis and in vitro anti-HIV evaluation of a new series of 6-arylmethyl-substituted S-DABOs as potential non-nucleoside HIV-1 reverse transcriptase inhibitors” (Eur J Med Chem, 2009).

In data set [1] the test system is Human immunodeficiency virus 1. Briefly: Antiviral activity against HIV1 3B infected in human MT4 cells assessed as inhibition of virus-induced cytopathic effect after 4 days by MTT assay. Format: functional, organism-based. Particulars: Human immunodeficiency virus 1, 3B, MT4, 96 h. The essentials: (§1)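 MT-4 cells at 1 × 10^5 cells/mL infected at MOI 0.02 (virus stocks titrated in MT-4, as CCID50), then put at once into wells with serial compound dilutions (DMSO stocks, 50 mM or higher). Incubation 4 days, 37 °C. Viable cells counted by MTT. IC50 taken as concentration protecting 50% of infected cells.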
A general note: Damage to the host cells serves as the signal in cytopathic effect assays.

The subject of data set [2] is Human immunodeficiency virus 2. Briefly: Antiviral activity against HIV2 ROD infected in human MT4 cells assessed as inhibition of virus-induced cytopathic effect after 4 days by MTT assay. Particulars: Human immunodeficiency virus 2, ROD, MT4, 96 h. The data set is classed as functional, organism-based. In outline:
as §1

The nature of data set [3]: Cytotoxicity against human MT4 cells by MTT assay. Format: cell-based. The essentials:
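Uninfected MT-4 cells run in parallel with the antiviral plates, with serial compound dilutions from DMSO stocks (50 mM or higher), for 4 days at 37 °C. Viability read by MTT. CC50 is the concentration that lowers viability of uninfected cells by 50%.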

Data set [4] is described as follows: Selectivity index, ratio of CC50 for human MT4 cells to IC50 for HIV1 3B. The data set is classed as functional. The essentials: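 Ratio CC50/IC50. CC50 comes from MTT viability of uninfected MT-4 cells, and IC50 from MTT protection of HIV-1-infected MT-4 cells (MOI 0.02). Both were read after 4 days at 37 °C in parallel assays.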

One may read the IC50 as the midpoint of a concentration-inhibition curve. By CC50 is commonly meant the concentration that lowers cell viability or growth by half. Higher therefore signals lower toxicity to the cells. For the molecule `CCc1c(Cc2c(Cl)cccc2Cl)nc(SCc2ccc([N+](=O)[O-])cc2)[nH]c1=O`, the IC50 in data set [1] is 0.36 µM; in data set [2], above 278 µM. This molecule also returned a CC50 in data set [3] above 278 µM. In data set [4], the “Ratio CC50/IC50” value is given as above 772.

`CCc1c(Cc2c(Cl)cccc2Cl)nc(SCc2ccc(OC)cc2)[nH]c1=O`: the IC50 is 0.16 µM in data set [1] and above 287 µM in data set [2]. Further, in data set [3], the CC50 was above 287 µM. Further, the “Ratio CC50/IC50” value in data set [4] is above 1793.

In the case of `COc1ccc(CSc2nc(Cc3ccc(-c4ccccc4)cc3)c(C)c(=O)[nH]2)cc1`, the IC50 in data set [1] and in data set [2] was above 100 µM each time. Also, half-maximal cytotoxicity in data set [3] (CC50) was put at 100 µM. Also, the “Ratio CC50/IC50” value in data set [4] is given as below 1.

With `COc1ccc(CSc2nc(Cc3cccc4ccccc34)c(C(C)C)c(=O)[nH]2)cc1`, the 50% inhibitory concentration (IC50) in data set [1] is 0.21 µM; in data set [2] it was above 37.4 µM. Moreover, in data set [3], half-maximal cytotoxicity (CC50) was put at 37.4 µM. Further, the “Ratio CC50/IC50” value in data set [4] worked out at 178.

For `COc1ccc(CSc2nc(Cc3ccc(Br)cc3)c(C)c(=O)[nH]2)cc1`, the concentration for half-maximal inhibition (IC50) in data set [1] and in data set [2] was above 290 µM throughout. The molecule further showed a 50% cytotoxic concentration (CC50) in data set [3] above 290 µM.

In the case of `COc1ccc(CSc2nc(Cc3ccccc3Br)c(C)c(=O)[nH]2)cc1`, the results for the IC50 in data set [1] and in data set [2] were 1.04 µM and above 179 µM, respectively. The same molecule showed a CC50 in data set [3] of 179 µM. Also, the “Ratio CC50/IC50” value in data set [4] was found to be 172.

Turning to `COc1ccc(CSc2nc(Cc3cc(C)cc(C)c3)c(C)c(=O)[nH]2)cc1`, the values for the IC50 in data set [1] and in data set [2] were 1.1 µM and above 329 µM, respectively. This molecule also showed a cytotoxic concentration (CC50) in data set [3] above 329 µM. In addition, the “Ratio CC50/IC50” value in data set [4] is recorded as above 299.

Turning to `Cc1cc(C)cc(Cc2nc(SCc3ccc([N+](=O)[O-])cc3)[nH]c(=O)c2C)c1`, the half-maximal inhibitory concentration (IC50) in data set [1] is 5.46 µM; in data set [2], above 316 µM. In data set [3], this molecule had a CC50 above 316 µM. Moreover, in data set [4], the “Ratio CC50/IC50” value is on record as above 58.

With `COc1ccc(CSc2nc(Cc3cc(C(F)(F)F)cc(C(F)(F)F)c3)c(C)c(=O)[nH]2)cc1`, the IC50 in data set [1] and in data set [2] was above 256 µM throughout. For the same molecule, the CC50 in data set [3] is above 256 µM.

Take `CCc1c(Cc2cc(C)cc(C)c2)nc(SCc2ccc(OC)cc2)[nH]c1=O`: the values for the IC50 in data set [1] and in data set [2] were 0.12 µM and above 317 µM, respectively. In data set [3], the CC50 was above 317 µM. In data set [4], the “Ratio CC50/IC50” value is above 2642.

For `CCc1c(Cc2ccc(Br)cc2)nc(SCc2ccc(OC)cc2)[nH]c1=O`, the IC50 in data set [1] and in data set [2] was above 281 µM throughout. For the same molecule, in data set [3], the CC50 is above 281 µM.

Take `CCc1c(Cc2ccccc2Br)nc(SCc2ccc([N+](=O)[O-])cc2)[nH]c1=O`: the IC50 in data set [1] is 0.74 µM; in data set [2], above 272 µM. The same molecule returned a CC50 in data set [3] above 272 µM. In data set [4], the “Ratio CC50/IC50” value is above 368.

Take `CCc1c(Cc2cccc(Br)c2)nc(SCc2ccc(OC)cc2)[nH]c1=O`: the IC50 is 0.28 µM in data set [1] and above 201 µM in data set [2]. The midpoint of cytotoxicity in data set [3], the CC50, lay at 201 µM. Besides, the “Ratio CC50/IC50” value in data set [4] was found to be 718.

With `CCc1c(Cc2ccc(-c3ccccc3)cc2)nc(SCc2ccc(OC)cc2)[nH]c1=O`, the concentration for half-maximal inhibition (IC50) in data set [1] and in data set [2] was above 194 µM throughout. In addition, the 50% cytotoxic concentration (CC50) in data set [3] is 194 µM. Moreover, the “Ratio CC50/IC50” value in data set [4] is below 1.

`Cc1c(Cc2cc(C(F)(F)F)cc(C(F)(F)F)c2)nc(SCc2ccc([N+](=O)[O-])cc2)[nH]c1=O`: the IC50 in data set [1] and in data set [2] was above 248 µM in each case. Further, in data set [3], the CC50 was above 248 µM.

`CCc1c(Cc2cc(C)cc(C)c2)nc(SCc2ccccc2)[nH]c1=O`: the IC50 in data set [1] was 0.95 µM; in data set [2], above 343 µM. For the same molecule, the CC50 in data set [3] is above 343 µM. In data set [4], the “Ratio CC50/IC50” value is given as above 361.

For `CCc1c(Cc2cc(C(F)(F)F)cc(C(F)(F)F)c2)nc(SCc2ccc([N+](=O)[O-])cc2)[nH]c1=O`, the IC50 in data set [1] and in data set [2] was above 242 µM each time. In data set [3], this molecule came in with a CC50 above 242 µM.

As for `CCc1c(Cc2cc(C(F)(F)F)cc(C(F)(F)F)c2)nc(SCc2ccc(OC)cc2)[nH]c1=O`, the IC50 in data set [1] is at least 9.47 µM; in data set [2], above 249 µM. Further, the CC50 in data set [3] was above 249 µM. Moreover, the “Ratio CC50/IC50” value in data set [4] is listed as “<=26”.

Regarding `COc1ccc(CSc2nc(Cc3cccc(Br)c3)c(C)c(=O)[nH]2)cc1`, the half-inhibitory concentration (IC50) is 6.42 µM in data set [1] and above 290 µM in data set [2]. The same molecule had a CC50 in data set [3] above 290 µM. Also, in data set [4], the “Ratio CC50/IC50” value was above 45.

As to `Cc1c(Cc2cccc(Br)c2)nc(SCc2ccc([N+](=O)[O-])cc2)[nH]c1=O`, the half-inhibitory concentration (IC50) is 14.2 µM in data set [1] and above 280 µM in data set [2]. Besides, in data set [3], the CC50 was above 280 µM. The “Ratio CC50/IC50” value in data set [4] is above 20.

For `Cc1c(Cc2ccccc2Br)nc(SCc2ccc([N+](=O)[O-])cc2)[nH]c1=O`, the IC50 was 1.46 µM in data set [1] and above 246 µM in data set [2]. The molecule further gave a CC50 in data set [3] of at least 246 µM. Besides, the “Ratio CC50/IC50” value in data set [4] was “>=168”.

On to `CCc1c(Cc2cc(C)cc(C)c2)nc(SCc2ccc([N+](=O)[O-])cc2)[nH]c1=O`, for which the IC50 in data set [1] was 0.16 µM; in data set [2], above 305 µM. The CC50 in data set [3] is above 305 µM. For the same molecule, the “Ratio CC50/IC50” value in data set [4] is given as above 1906.

As for `CCc1c(Cc2cccc3ccccc23)nc(SCc2ccc(OC)cc2)[nH]c1=O`, the IC50 is 1.32 µM in data set [1] and above 227 µM in data set [2]. For the same molecule, in data set [3], half-maximal cytotoxicity (CC50) was put at 261 µM. For the same molecule, in data set [4], the “Ratio CC50/IC50” value worked out at 198.

Regarding `CCc1c(Cc2cccc(Br)c2)nc(SCc2ccc([N+](=O)[O-])cc2)[nH]c1=O`, the figures for the IC50 in data set [1] and in data set [2] were 1.34 µM and above 187 µM, respectively. The molecule further showed a CC50 in data set [3] of 187 µM. The “Ratio CC50/IC50” value in data set [4] was 139.6.

As to `CCc1c(Cc2ccccc2Br)nc(SCc2ccc(OC)cc2)[nH]c1=O`, the half-maximal inhibitory concentration (IC50) is 0.23 µM in data set [1] and above 165 µM in data set [2]. In data set [3], this molecule had a CC50 of 165 µM. Further, the “Ratio CC50/IC50” value in data set [4] came out at 717.

For `O=c1[nH]cnc2c1ncn2[C@H]1CC[C@@H](CO)O1` [DIDANOSINE], the figures for the IC50 in data set [1] and in data set [2] were 5.37 µM and 2.71 µM, respectively. In data set [3], this molecule yielded a half-maximal cytotoxic concentration (CC50) of at least 529 µM. In addition, the “Ratio CC50/IC50” value in data set [4] is reported as “>=98”.

With `Cc1c(Sc2ccccc2)n(COCCO)c(=O)[nH]c1=O` [HEPT], the IC50 was 5.06 µM in data set [1] and above 405 µM in data set [2]. For the same molecule, the CC50 in data set [3] was at most 399 µM. Besides, the “Ratio CC50/IC50” value in data set [4] is given as 79.
